Source: ChEMBL document CHEMBL1121830, “Inhibitors of polyamine biosynthesis. 9. Effects of S-adenosyl-L-methionine analogues on mammalian aminopropyltransferases in vitro and polyamine biosynthesis in transformed lymphocytes” (1981)

Legend:
[1] = target: T1, Spermidine synthase (Rattus norvegicus) (UniProt Q99MI5); assay: Substrate activity for the Bovine brain spermidine synthase product formation; details: Bos taurus; target entry is the homologue from another species
T1 sequence (whole entry): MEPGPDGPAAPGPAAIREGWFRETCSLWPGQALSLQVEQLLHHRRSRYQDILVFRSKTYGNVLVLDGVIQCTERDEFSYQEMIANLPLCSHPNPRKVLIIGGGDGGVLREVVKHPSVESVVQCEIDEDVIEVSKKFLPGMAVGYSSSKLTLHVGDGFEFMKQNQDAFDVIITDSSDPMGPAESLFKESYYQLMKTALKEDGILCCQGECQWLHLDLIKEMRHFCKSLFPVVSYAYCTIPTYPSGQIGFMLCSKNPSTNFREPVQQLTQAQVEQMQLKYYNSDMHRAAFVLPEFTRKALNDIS

[2] = tested on: spermine synthase (Bos taurus); assay: Compound was tested for its effect on Bovine brain spermine synthase at 0.1 mM
Mus musculus [3] = organism: Mus musculus; assay: Effect on spermidine polyamine accumulation in concanavalin A stimulated lymphocytes at 0.02 mM
[4] = tested on: spermine synthase (Rattus norvegicus); assay: Compound was tested for its effect on rat prostatic spermine synthase at 0.1 mM
Mus musculus [5] = organism: Mus musculus; assay: Effect of the addition of stimulated spermidine on the intracellular concentration in concanavalin A stimulated lymphocytes in the presence of compound (0.5 mM) at 48 hours
Mus musculus [6] = organism: Mus musculus; assay: Effect of the addition of stimulated spermine (50 uM) on the intracellular concentration in concanavalin A stimulated lymphocytes in the absence of compound at 48 hours
[7] = target: T1, Spermidine synthase (Rattus norvegicus); assay: Substrate activity for Prostatic spermidine synthase product formation in rat
Outline: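 Substrate test: 0.13 mM S-methyladenosylhomocysteamine or analogue with 0.6 mM [14C]putrescine (spermidine synthase) or [14C]spermidine (spermine synthase). Enzyme was 1.57 mg rat ventral prostate soluble supernatant protein or 0.09 mg enzyme purified 30-fold from bovine brain soluble fraction. Incubated 20 min at 37 °C, stopped with perchloric acid, and labelled polyamines measured by paper electrophoresis.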

Mus musculus [8] = organism: Mus musculus; assay: Effect of the addition of stimulated spermidine on the intracellular concentration in concanavalin A stimulated lymphocytes in the presence of compound (0.5 mM) at 24 hours
Mus musculus [9] = organism: Mus musculus; assay: Effect on putrescine polyamine accumulation in concanavalin A stimulated lymphocytes at 0.02 mM
Mus musculus [10] = organism: Mus musculus; assay: Effect on spermidine polyamine accumulation in concanavalin A stimulated lymphocytes at 0.05 mM
Mus musculus [11] = organism: Mus musculus; assay: Effect on putrescine polyamine accumulation in concanavalin A stimulated lymphocytes at 0.05 mM
Mus musculus [12] = organism: Mus musculus; assay: Effect on spermidine polyamine accumulation in concanavalin A stimulated lymphocytes at 0.10 mM
[13] = tested on: spermine synthase (Bos taurus); assay: Compound was tested for its effect on Bovine brain spermine synthase at 1.0 mM
Mus musculus [14] = organism: Mus musculus; assay: Effect of the addition of stimulated spermidine on the intracellular concentration in concanavalin A stimulated lymphocytes in the absence of compound at 48 hours
[15] = tested on: spermine synthase (Bos taurus); assay: Compound was tested for its effect on Bovine brain spermine synthase at 0.01 mM
Mus musculus [16] = organism: Mus musculus; assay: Effect of the addition of stimulated spermidine on the intracellular concentration in concanavalin A stimulated lymphocytes in the presence of spermidine (50 uM) at 48 hours
Mus musculus [17] = organism: Mus musculus; assay: Effect of the addition of stimulated spermidine on the intracellular concentration in concanavalin A stimulated lymphocytes in the presence of compound (0.5 mM) and putrescine (50 uM) at 48 hours
Mus musculus [18] = organism: Mus musculus; assay: Effect on putrescine polyamine accumulation in concanavalin A stimulated lymphocytes at 0.10 mM
Mus musculus [19] = organism: Mus musculus; assay: Effect of the addition of stimulated putrescine on the intracellular concentration in concanavalin A stimulated lymphocytes in the absence of compound at 48 hours
[20] = tested on: spermine synthase (Bos taurus); assay: Compound was tested for its effect on Bovine brain spermine synthase at 0.4 mM
[21] = tested on: Spermine synthase (Rattus norvegicus); assay: Substrate activity for Prostatic spermine synthase product formation in rat
Mus musculus [22] = organism: Mus musculus; assay: Effect of the addition of stimulated spermine on the intracellular concentration in concanavalin A stimulated lymphocytes in the absence of compound at 48 hours
Mus musculus [23] = organism: Mus musculus; assay: Effect on putrescine polyamine accumulation in concanavalin A stimulated lymphocytes at 0.35 mM
Mus musculus [24] = organism: Mus musculus; assay: Effect of the addition of stimulated spermidine on the intracellular concentration in concanavalin A stimulated lymphocytes in the presence of compound (0.5 mM) and spermine (50 uM) at 48 hours
Mus musculus [25] = organism: Mus musculus; assay: Effect of the addition of stimulated spermidine on the intracellular concentration in concanavalin A stimulated lymphocytes in the presence of compound (0.5 mM) and spermidine (50 uM) at 48 hours
Mus musculus [26] = organism: Mus musculus; assay: Effect on putrescine polyamine accumulation in concanavalin A stimulated lymphocytes at 0.50 mM
[27] = target: T1, Spermidine synthase (Rattus norvegicus); assay: Compound was tested for its effect on rat prostatic spermidine synthase at 0.1 mM
Outline: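 Rat prostate spermidine synthase preparation with 20 μM 14C-S-methyladenosylhomocysteamine and 1 mM putrescine, inhibitor at 0.1 mM. Incubation at 37 °C for 15 min; radiolabelled spermidine formed was measured.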

Mus musculus [28] = organism: Mus musculus; assay: Effect on putrescine polyamine accumulation in concanavalin A stimulated lymphocytes at 0.20 mM
Mus musculus [29] = organism: Mus musculus; assay: Effect of the addition of stimulated spermine on the intracellular concentration in concanavalin A stimulated lymphocytes in the absence of compound at 24 hours
Mus musculus [30] = organism: Mus musculus; assay: Effect of the addition of stimulated spermidine on the intracellular concentration in concanavalin A stimulated lymphocytes in the presence of spermine (50 uM) at 48 hours

Activity [1]: 25 pmol/min
Activity [2]: 88%
Activity [4]: 66%
Activity [7]: 56 pmol/min
Activity [13]: 23%
Activity [15]: 102%
Activity [20]: 58%
Activity [21]: 0%
Activity [27]: 76%
Structure (SMILES): CC(N)CC[S+](C)C[C@H]1O[C@@H](n2cnc3c(N)ncnc32)[C@H](O)[C@@H]1O.[I-] (stereo not given in full)
Level (Mus musculus [3]): 67.3 pmol/g DNA
Polyamine (Mus musculus [5]): 19.3 pmol/g
Polyamine (Mus musculus [6]): 98.2 pM/g
Polyamine (Mus musculus [8]): 17.5 pmol/g
Level (Mus musculus [9]): 17.8 pmol/g DNA
Level (Mus musculus [10]): 39.8 pmol/g DNA
Level (Mus musculus [11]): 11 pmol/g DNA
Level (Mus musculus [12]): 38.7 pmol/g DNA
Polyamine (Mus musculus [14]): 90.5 pmol/g
Polyamine (Mus musculus [16]): 157 pmol/g
Polyamine (Mus musculus [17]): 21.7 pmol/g
Level (Mus musculus [18]): 8.9 pmol/g DNA
Polyamine (Mus musculus [19]): 13.3 pmol/g
Polyamine (Mus musculus [22]): 59.8 pmol/g
Level (Mus musculus [23]): 4.2 pmol/g DNA
Polyamine (Mus musculus [24]): 20 pM/g
Polyamine (Mus musculus [25]): 26.2 pmol/g
Level (Mus musculus [26]): 3.5 pmol/g DNA
Level (Mus musculus [28]): 6.8 pmol/g DNA
Polyamine (Mus musculus [29]): 38.6 pmol/g
Polyamine (Mus musculus [30]): 38.2 pmol/g
